One series relates to WWE domain from RNF-146. The following applies: ref Wang et al., 2012; cited from earlier work.
Series [1] deals with hP13 ZnF5-WWE1-WWE2 (wild type) (Homo sapiens, UniProt Q7Z2W4). The series can be described thus: Differential scanning fluorimetry. As to conditions: protein 8 μM, DSF. The series is classed as binding. The essentials:
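His-GB1-tagged human fragment (residues 507–699) expressed in E. coli Rosetta2, TEV-cleaved, purified by Ni2+, gel filtration and Q flow-through. TM from Boltzmann fit; ΔTM = TM with ligand minus without; two repeats.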
(In general: Differential scanning fluorimetry follows unfolding on heating by fluorescence.)

Series [2] addresses T1, hP13 ZnF5-WWE1-WWE2 W611A mutant (Homo sapiens, UniProt Q7Z2W4, W611A). The series can be described thus: Differential scanning fluorimetry. The series is classed as binding. The following applies: protein 8 μM, DSF.
The target in another series is hP13 ZnF5-WWE1-WWE2 (Homo sapiens, UniProt Q7Z2W4). The series is described as follows: FP RNA binding assay. The following applies: FAM-labeled RNA 5 nM, 300 mM KCl.
hP13 ZnF5-WWE1-WWE2, sequence (Q7Z2W4 507-699): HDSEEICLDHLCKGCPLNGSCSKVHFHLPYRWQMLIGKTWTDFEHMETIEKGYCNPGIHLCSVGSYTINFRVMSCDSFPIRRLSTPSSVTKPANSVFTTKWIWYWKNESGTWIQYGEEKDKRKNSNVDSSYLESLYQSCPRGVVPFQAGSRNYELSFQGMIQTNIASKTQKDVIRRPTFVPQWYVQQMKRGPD
The target in series [3] is mouse PARP13 (mP13) ZnF5-WWE1-WWE2 (residues 476-673) (mouse) (UniProt Q3UPF5). The series is described as follows: SEC-MALS. On the technique in general: SEC sorts molecules by how far they enter the pores of the column.
Series [4] concerns the target T1, hP13 ZnF5-WWE1-WWE2 W611A mutant. The series is described as follows: Fluorescence polarization. As to conditions: direct FP binding, probe 5 nM. The method, boiled down: (§1)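 QuickChange point mutants of human fragment (residues 507–699), His-GB1 fusion, expressed in Rosetta2 (0.2 mM IPTG, 16°C, 18 h), TEV-cleaved, purified by Ni2+, gel filtration, Q flow-through. Quadratic 1:1 KD fit; ≥3 experiments, mean ± SD.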

A further series has as its system WWE domain of RNF-146. The series is described as follows: Fluorescence polarization. As to conditions: direct FP binding, probe 5 nM. A general note: In fluorescence polarisation assays a small probe gives low polarisation when free and higher when bound to something large.
Series [5] addresses hP13 ZnF5-WWE1-WWE2 R682A mutant (Homo sapiens, UniProt Q7Z2W4, R682A). The series is described as follows: Fluorescence polarization. The series is classed as binding. The following applies: R682A versus wild-type hP13 ZnF5-WWE1-WWE2. The method, boiled down:
as §1

Series [6] deals with hP13 ZnF5-WWE1-WWE2 R577A mutant (Homo sapiens, UniProt Q7Z2W4, R577A). The series can be described thus: Fluorescence polarization. The series is classed as binding. The following applies: R577A versus wild-type hP13 ZnF5-WWE1-WWE2. The method, boiled down:
as §1

“Also recorded” adds a separate entry of the source. {56-FAM} = 6-carboxyfluorescein label (IDT code)

One may read the stoichiometry N as a count of units in the complex or per binding partner.

hP13 ZnF5-WWE1-WWE2 (wild type), sequence (Q7Z2W4 507-699): as above
T1 sequence (Q7Z2W4 507-699 W611A): as the sequence (Q7Z2W4 507-699) above, with W105A counted along it
hP13 ZnF5-WWE1-WWE2 R577A mutant, sequence (Q7Z2W4 507-699 R577A): as the sequence (Q7Z2W4 507-699) above, with R71A counted along it
hP13 ZnF5-WWE1-WWE2 R682A mutant, sequence (Q7Z2W4 507-699 R682A): as the sequence (Q7Z2W4 507-699) above, with R176A counted along it

On to `Nc1ncnc2c1ncn2[C@@H]1O[C@H](COP(=O)(O)OP(=O)(O)OC[C@H]2OC(O)[C@H](O)[C@@H]2O)[C@@H](O)[C@H]1O` (some centres unmarked) [ADPr, ADP-ribose], for which the “binding (in words)” value in the series with WWE domain from RNF-146 is on record as “do not bind”. Besides, the “change in thermal stability in presence of ligand (in words)” value (“change in thermal stability in presence” below) is recorded as “increase in the thermal stability; also recorded: increased hP13 ZnF5-WWE1-WWE2 thermal stability” in [1] and “did not show an increase in thermal stability” in [2].

Consider `Nc1ncnc2c1ncn2[C@@H]1O[C@H](COP(=O)(O)OP(=O)(O)OP(=O)(O)O)[C@@H](O)[C@H]1O` [ATP], for which the results for the “change in thermal stability in presence” value in series [1] and in [2] were “increase in the thermal stability” and “did not show an increase in thermal stability”, respectively.

With `Nc1ncnc2c1ncn2[C@@H]1O[C@H](COP(=O)(O)O)[C@@H](O)[C@H]1O[C@@H]1O[C@H](COP(=O)(O)O)[C@@H](O)[C@H]1O` [iso-ADPr], the “binding (in words)” value in the series with WWE domain from RNF-146 is listed as “capable of binding”. In addition, the “change in thermal stability in presence” value in series [1] is on record as “increase in thermal stability in the presence of iso-ADPr, but to a lesser extent than seen with ADPr”.

For the molecule “/56-FAM/rArArArCrArArArArArArArGrArCrGrArArArArA (AAACAAAAAAAGACGAAAAA; RNA, 5' {56-FAM}, backbone not given here) [RNA-FAM]”, the “RNA binding (in words)” value with hP13 ZnF5-WWE1-WWE2 is “unable to bind”.

In [3], “mouse PARP13 (mP13) ZnF5-WWE1-WWE2 (residues 476-673) (from UniProt Q3UPF5 476-673) (domain or fragment)” showed a percent of the scattering mass in the dimer peak of 4% and a stoichiometry N of 2.

On to γ-(6-Aminohexyl)-ATP-6-FAM [ATP-FAM], for which the “binding to probe (in words)” value (in [4]; in the series on WWE domain of RNF-146) was “no evidence of binding; also recorded: no indication of binding” throughout. Further, the “binding affinity, fold weaker than wild type” value is listed as 1.2 fold in series [5] and 1.1 fold in [6].
